Experimental data from ChEMBL document CHEMBL4145461, “Novel non-sulfonamide 5-HT6 receptor partial inverse agonist in a group of imidazo[4,5-b]pyridines with cognition enhancing properties” (Eur J Med Chem, 2018).

How the values were obtained:
[1] = target: D(3) dopamine receptor (Homo sapiens) (UniProt P35462); experiment: Displacement of [3H]methyl-spiperone from recombinant human dopamine D3 receptor at 1 uM after 60 mins by scintillation counting relative to control
[2] = target: 5-hydroxytryptamine receptor 7 (Homo sapiens, UniProt P34969); experiment: Displacement of [3H]-5-CT from human 5HT7BR expressed in HEK293 cell membranes after 1 hr by microbeta counting method
5-hydroxytryptamine receptor 7, sequence (P34969 whole entry): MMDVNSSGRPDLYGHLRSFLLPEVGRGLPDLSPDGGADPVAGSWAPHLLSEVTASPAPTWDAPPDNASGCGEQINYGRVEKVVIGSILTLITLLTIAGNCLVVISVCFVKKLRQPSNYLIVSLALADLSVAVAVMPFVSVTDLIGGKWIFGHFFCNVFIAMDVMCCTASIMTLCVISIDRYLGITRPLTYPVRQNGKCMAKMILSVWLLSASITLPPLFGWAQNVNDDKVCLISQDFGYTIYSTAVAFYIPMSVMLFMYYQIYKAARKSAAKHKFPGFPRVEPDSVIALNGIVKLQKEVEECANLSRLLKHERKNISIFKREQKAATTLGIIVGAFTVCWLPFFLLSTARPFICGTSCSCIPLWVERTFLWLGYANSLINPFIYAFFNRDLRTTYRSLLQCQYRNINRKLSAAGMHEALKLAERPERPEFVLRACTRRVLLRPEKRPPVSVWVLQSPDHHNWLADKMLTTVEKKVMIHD
Summary of the method: (§1)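 HEK293 (5-HT1A, 5-HT6, 5-HT7b, D2L) or CHO-K1 (5-HT2A) membranes, all Tris–HCl with 4 mM MgCl2 plus receptor-specific EDTA/pargyline/ascorbate (D2L adds NaCl, KCl, CaCl2). Nonspecific binding: 10 μM 5-HT (5-HT1A, 5-HT7), chlorpromazine (5-HT2A), methiothepine (5-HT6), haloperidol (D2L). Triplicate, 7–8 concentrations (10⁻¹¹–10⁻⁴ M), filtration; Ki via Cheng–Prusoff, mean of three experiments. Incubation 1 h 37 °C; 5-HT1A 1 h and 5-HT2A 1.5 h, room temperature.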

Cytochrome P450 2D6 [3] = target: T1, Cytochrome P450 2D6 (Homo sapiens, UniProt P10635); experiment: Induction of CYP2D6 (unknown origin) at 0.025 to 25 uM after 2 hrs by firefly luciferase-luminescence based P450-glo assay; format: ADME
T1 sequence (P10635 whole entry, canonical isoform): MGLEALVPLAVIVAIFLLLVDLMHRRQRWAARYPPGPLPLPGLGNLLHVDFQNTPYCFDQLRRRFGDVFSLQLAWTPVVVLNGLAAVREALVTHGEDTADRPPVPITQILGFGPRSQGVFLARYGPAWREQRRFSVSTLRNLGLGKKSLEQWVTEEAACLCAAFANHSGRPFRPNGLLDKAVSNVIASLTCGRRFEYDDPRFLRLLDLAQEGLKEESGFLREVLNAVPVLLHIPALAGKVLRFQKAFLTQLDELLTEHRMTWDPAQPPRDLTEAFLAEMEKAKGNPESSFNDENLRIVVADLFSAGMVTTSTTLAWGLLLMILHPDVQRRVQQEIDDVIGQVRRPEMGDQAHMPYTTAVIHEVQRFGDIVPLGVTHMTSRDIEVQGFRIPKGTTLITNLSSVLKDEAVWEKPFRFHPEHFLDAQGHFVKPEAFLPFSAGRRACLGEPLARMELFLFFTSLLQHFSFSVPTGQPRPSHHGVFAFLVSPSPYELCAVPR
Summary of the method: (§2)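 Recombinant CYP3A4 or CYP2D6 incubated 2 h with test compound (0.025–25 μM final) and an isoform-specific luciferin derivative. Firefly luciferase then added, and luminescence is proportional to D-luciferin formed. Reference inhibitors: ketoconazole (CYP3A4) and quinidine (CYP2D6, 0.1–100 nM).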

Cytochrome P450 2D6 [4] = target: T1, Cytochrome P450 2D6; experiment: Inhibition of CYP2D6 (unknown origin) at 0.025 to 25 uM after 2 hrs by firefly luciferase-luminescence based P450-glo assay; format: ADME; summary of the method: as §2
[5] = Tmax in Wistar rat at 10 mg/kg, po administered as single dose by LC/MS analysis; format: ADME, organism-based; details: in vivo
Summary of the method: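 Male Wistar rats (229–272 g), fasted 16 h before and 4 h after dosing, given 10 mg/kg orally in water. Four rats per time point at 15 min, 30 min, 1, 2, 4 and 8 h. Plasma (K3EDTA) and brain homogenate collected and analysed by LC-MS/MS.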

D(2) dopamine receptor = D(2) dopamine receptor (Homo sapiens, UniProt P14416); experiment: Displacement of [3H]-Raclopride from human dopamine D2L receptor expressed in HEK293 cell membranes after 1 hr by microbeta counting method; summary of the method: as §1
D(2) dopamine receptor, sequence (P14416 whole entry): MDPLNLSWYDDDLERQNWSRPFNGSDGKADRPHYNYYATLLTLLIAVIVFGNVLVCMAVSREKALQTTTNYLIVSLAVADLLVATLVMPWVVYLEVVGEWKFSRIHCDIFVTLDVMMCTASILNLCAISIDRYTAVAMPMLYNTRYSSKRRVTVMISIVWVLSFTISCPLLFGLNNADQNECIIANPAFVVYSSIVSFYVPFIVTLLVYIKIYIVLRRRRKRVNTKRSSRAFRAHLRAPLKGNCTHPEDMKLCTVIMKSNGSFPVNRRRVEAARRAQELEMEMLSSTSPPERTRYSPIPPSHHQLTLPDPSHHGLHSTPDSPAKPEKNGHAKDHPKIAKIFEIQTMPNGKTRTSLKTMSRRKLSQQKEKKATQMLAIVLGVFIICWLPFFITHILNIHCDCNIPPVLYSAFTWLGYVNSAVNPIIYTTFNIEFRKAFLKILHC

[6] = target: T2, 5-hydroxytryptamine receptor 1A (Homo sapiens, UniProt P08908); experiment: Displacement of [3H]-8-OH-DPAT from human 5HT1AR expressed in HEK293 cell membranes after 1 hr by microbeta counting method
T2 sequence (P08908 whole entry): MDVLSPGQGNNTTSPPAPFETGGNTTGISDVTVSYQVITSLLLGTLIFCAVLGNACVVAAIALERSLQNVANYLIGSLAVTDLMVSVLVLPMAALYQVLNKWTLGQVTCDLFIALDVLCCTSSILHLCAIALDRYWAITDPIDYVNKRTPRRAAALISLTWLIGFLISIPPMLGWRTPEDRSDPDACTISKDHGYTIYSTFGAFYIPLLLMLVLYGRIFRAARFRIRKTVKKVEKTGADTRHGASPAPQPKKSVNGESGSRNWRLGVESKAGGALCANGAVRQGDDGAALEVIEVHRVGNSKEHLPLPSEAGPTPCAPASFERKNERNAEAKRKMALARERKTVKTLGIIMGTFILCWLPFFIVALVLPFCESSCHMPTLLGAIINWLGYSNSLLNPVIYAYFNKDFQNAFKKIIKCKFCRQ
Summary of the method: as §1, with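 “experiments.” for “experiments. Incubation 1 h 37 °C; 5-HT1A 1 h and 5-HT2A 1.5 h, room temperature.”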

[7] = target: Sodium-dependent serotonin transporter (Homo sapiens) (UniProt P31645); experiment: Displacement of [3H]imipramine from recombinant human SERT at 1 uM after 60 mins by scintillation counting relative to control
Sodium-dependent serotonin transporter (Homo sapiens), sequence (P31645 whole entry, looked up): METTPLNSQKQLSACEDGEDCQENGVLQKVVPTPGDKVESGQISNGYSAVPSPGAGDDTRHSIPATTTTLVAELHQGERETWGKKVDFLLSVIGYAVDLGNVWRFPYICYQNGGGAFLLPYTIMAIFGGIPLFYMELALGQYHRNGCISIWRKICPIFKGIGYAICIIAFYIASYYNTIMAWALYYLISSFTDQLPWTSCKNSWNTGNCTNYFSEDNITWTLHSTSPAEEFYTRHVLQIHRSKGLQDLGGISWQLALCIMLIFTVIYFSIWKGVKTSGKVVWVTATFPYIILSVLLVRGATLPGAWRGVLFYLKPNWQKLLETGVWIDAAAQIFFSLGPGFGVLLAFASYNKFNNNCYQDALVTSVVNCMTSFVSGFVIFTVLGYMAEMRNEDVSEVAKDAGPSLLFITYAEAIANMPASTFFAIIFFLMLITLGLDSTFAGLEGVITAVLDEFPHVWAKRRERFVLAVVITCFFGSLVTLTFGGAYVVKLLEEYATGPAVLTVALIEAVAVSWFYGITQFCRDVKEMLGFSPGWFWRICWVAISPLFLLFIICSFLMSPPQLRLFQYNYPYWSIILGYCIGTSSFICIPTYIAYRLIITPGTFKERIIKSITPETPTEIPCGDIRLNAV

[8] = target: T3, Muscarinic acetylcholine receptor M1 (Homo sapiens) (UniProt P11229); experiment: Displacement of [3H]pirenzepine from recombinant human muscarinic M1 receptor at 1 uM after 60 mins by scintillation counting relative to control
T3 sequence (whole entry): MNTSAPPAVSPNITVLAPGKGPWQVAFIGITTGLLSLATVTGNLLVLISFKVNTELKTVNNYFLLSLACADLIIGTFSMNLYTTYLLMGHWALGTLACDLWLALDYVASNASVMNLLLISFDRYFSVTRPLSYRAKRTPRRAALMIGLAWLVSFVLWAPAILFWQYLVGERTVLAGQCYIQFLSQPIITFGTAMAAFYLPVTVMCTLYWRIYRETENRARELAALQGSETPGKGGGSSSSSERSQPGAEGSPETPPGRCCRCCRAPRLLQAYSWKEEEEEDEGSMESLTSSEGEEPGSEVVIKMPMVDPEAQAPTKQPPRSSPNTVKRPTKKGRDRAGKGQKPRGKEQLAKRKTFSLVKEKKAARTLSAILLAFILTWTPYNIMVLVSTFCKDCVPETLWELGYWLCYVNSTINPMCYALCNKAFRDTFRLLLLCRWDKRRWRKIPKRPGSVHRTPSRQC

[9] = target: 5-hydroxytryptamine receptor 2A (Homo sapiens, UniProt P28223); experiment: Displacement of [3H]-Ketanserin from human 5HT2AR expressed in CHO-K1 cell membranes after 1.5 hrs by microbeta counting method
Summary of the method: as §1, with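 “experiments.” for “experiments. Incubation 1 h 37 °C; 5-HT1A 1 h and 5-HT2A 1.5 h, room temperature.”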

[10] = target: Histamine H3 receptor (Homo sapiens) (UniProt Q9Y5N1); experiment: Displacement of [3H]Nalpha-Me-histamine from recombinant human histamine H3 receptor at 1 uM after 60 mins by scintillation counting relative to control
Histamine H3 receptor (Homo sapiens), sequence (Q9Y5N1 whole entry): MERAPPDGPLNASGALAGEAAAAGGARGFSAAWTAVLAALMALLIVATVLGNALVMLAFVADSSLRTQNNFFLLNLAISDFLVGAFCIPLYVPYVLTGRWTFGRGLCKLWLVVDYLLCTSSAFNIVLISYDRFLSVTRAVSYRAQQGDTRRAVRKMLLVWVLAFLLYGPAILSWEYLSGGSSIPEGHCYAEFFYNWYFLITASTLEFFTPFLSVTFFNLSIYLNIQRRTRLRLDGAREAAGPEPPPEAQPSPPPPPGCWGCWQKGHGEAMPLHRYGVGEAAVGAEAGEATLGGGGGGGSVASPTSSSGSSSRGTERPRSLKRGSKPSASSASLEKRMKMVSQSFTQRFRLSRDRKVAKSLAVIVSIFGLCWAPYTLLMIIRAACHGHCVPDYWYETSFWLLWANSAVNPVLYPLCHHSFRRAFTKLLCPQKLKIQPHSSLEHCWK

Cytochrome P450 3A4 = Cytochrome P450 3A4 (Homo sapiens, UniProt P08684); experiment: Inhibition of CYP3A4 (unknown origin) at 0.025 to 25 uM after 2 hrs by firefly luciferase-luminescence based P450-glo assay; format: ADME; summary of the method: as §2
Cytochrome P450 3A4, sequence (P08684 whole entry): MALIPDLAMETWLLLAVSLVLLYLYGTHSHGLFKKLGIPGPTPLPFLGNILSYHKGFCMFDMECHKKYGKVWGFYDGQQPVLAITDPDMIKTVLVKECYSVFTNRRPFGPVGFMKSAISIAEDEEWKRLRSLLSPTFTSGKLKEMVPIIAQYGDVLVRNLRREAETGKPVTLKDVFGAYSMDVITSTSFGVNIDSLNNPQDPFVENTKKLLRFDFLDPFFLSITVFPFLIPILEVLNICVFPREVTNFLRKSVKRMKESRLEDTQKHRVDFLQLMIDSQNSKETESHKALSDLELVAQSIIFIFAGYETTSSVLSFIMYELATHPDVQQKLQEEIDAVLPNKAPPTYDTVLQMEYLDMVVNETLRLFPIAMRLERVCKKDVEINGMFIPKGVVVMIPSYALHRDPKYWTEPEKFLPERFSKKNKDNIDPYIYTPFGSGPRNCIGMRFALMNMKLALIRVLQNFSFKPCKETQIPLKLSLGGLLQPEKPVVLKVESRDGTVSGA

hERG (KCNH2) = hERG (KCNH2) (Homo sapiens, UniProt Q12809); experiment: Displacement of [3H]Dofetilide from recombinant human ERG at 1 uM after 60 mins by scintillation counting relative to control; details: probe [3H]Dofetilide
hERG (KCNH2), sequence (Q12809 whole entry): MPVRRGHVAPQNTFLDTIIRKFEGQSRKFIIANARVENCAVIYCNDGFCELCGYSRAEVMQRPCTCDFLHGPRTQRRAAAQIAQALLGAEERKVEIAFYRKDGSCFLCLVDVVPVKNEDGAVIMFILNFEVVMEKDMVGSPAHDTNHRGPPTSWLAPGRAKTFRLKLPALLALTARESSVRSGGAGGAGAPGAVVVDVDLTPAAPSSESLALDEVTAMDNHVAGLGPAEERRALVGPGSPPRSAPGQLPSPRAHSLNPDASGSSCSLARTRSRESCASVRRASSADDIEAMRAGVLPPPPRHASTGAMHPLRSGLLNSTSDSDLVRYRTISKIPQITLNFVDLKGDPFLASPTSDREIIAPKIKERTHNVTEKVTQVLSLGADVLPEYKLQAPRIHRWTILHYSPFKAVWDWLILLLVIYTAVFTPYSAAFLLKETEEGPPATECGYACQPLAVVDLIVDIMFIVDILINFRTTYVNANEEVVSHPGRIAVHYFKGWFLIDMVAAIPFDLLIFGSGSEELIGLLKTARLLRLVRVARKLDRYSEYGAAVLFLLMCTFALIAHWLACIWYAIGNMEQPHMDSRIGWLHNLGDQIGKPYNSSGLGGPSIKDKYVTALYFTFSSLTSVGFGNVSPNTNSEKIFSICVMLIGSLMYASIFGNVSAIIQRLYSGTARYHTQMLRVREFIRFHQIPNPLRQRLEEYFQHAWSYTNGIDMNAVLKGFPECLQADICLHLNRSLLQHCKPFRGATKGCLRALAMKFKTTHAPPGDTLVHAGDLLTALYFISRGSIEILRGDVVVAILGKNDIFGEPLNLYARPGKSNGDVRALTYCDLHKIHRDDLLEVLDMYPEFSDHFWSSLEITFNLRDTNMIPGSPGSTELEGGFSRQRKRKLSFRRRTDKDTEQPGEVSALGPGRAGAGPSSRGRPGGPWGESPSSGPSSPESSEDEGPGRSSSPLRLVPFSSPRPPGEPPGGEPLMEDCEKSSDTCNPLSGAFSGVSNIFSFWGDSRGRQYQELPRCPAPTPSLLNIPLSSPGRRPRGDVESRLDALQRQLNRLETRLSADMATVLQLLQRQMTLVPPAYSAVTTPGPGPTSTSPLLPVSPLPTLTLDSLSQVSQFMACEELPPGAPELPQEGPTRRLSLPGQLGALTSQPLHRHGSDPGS

D(3) dopamine receptor (Homo sapiens), sequence (P35462 whole entry): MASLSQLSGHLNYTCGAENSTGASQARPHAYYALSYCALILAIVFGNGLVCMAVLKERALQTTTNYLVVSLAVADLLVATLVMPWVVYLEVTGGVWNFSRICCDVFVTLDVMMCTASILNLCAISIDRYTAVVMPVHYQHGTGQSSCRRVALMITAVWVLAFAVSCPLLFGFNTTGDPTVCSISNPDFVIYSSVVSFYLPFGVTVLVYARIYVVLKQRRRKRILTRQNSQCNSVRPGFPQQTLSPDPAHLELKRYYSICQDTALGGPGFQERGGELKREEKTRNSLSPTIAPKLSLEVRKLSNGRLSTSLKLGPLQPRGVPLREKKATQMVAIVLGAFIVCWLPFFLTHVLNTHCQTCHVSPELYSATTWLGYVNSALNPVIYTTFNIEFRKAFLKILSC

**Q.** What does the source list for `CCc1nc2c(N3CCNCC3)ccnc2n1Cc1cccc(F)c1`?
**A.** inhibition [1]: 18%; Ki [2]: 12.3 µM; Activity (Cytochrome P450 2D6 [3]): Active; inhibition (INH) (Cytochrome P450 2D6 [4]): Not Active; Tmax [5]: 15 min; Ki (D(2) dopamine receptor): 3.48 µM; Ki [6]: 2.79 µM; inhibition [7]: 1.9%; inhibition [8]: 3%; Ki [9]: 0.441 µM; inhibition [10]: 1.6%; inhibition (INH) (Cytochrome P450 3A4): Not Active; inhibition at 1 h, 1 µM (hERG (KCNH2)): -6.1%
